Measured values from different studies.
Lines come from different studies, so protocols differ.
HTR2C: 5-hydroxytryptamine receptor 2C (HTR2C, Homo sapiens, UniProt P28335)

The inhibition of `COc1cc2c3c(c1OC)-c1c(OC)ccc(Cl)c1CC3N(C)CC2` (racemic) is reported as 80% (HTR2C; ligand displacement; radioligand; 10 µM).
With `COc1cc(CCNC(C)c2ccccc2)c(OC)cc1C#N` (stereo not drawn) the Emax was 41% (HTR2C; calcium signal; agonist).
`Nc1ncnc2c1ncn2[C@@H]1O[C@H](C[C@@H](N)CC[C@H](N)C(=O)O)[C@@H](O)[C@H]1O` gave an inhibition of 61.8% (mRNA cap guanine-N(7) methyltransferase (RNMT, Homo sapiens, UniProt O43148); enzyme activity; inhibitor; 12.5 µM).
With `CC(C)CC(=O)OC[C@H]1O[C@@](C#N)(c2ccc3c(N)ncnn23)[C@H](O)[C@@H]1O` the inhibition was -2% (B2 bradykinin receptor (BDKRB2, Homo sapiens, UniProt P30411); cell-free assay; 20 µM).
With `[2H]c1c([2H])c([C@]2([2H])CCCN2C(=O)C(C)(C)Oc2ccc3cn[nH]c3c2)c([2H])c([2H])c1C([2H])([2H])[2H]` the remaining binding was 57% (Tyrosine-protein kinase receptor TYRO3 (TYRO3, Homo sapiens, UniProt Q06418); binding; competition with immobilised ligand; 1 µM).
`COc1cc(CCNCc2ccccc2O)c(OC)cc1C#N` gave an Emax of 122% (HTR2C; G protein activation; agonist; BRET).
`COc1cc2c(cc1OC)-c1c(OC)c(OC)cc3c1[C@H](C2)N(C)CC3` has an inhibition of 79% (HTR2C; ligand displacement; radioligand; 10 µM).
For `O=P(O)(O)O[C@H]1[C@H](OP(=O)(O)O)[C@@H](OP(=O)(O)O)[C@H](OP(=O)(O)O)[C@@H](OP(=O)(O)O)[C@H]1OP(=O)(O)O`, the residence time was 0.4 min (Toxin B (tcdB, Clostridioides difficile, UniProt P18177); binding; ITC).
With `COc1cc(CCNC(C)c2ccccc2O)c(OC)cc1Br` (stereo not drawn) the Emax was 92% (HTR2C; calcium signal; agonist).
